{
  "source": "ChEMBL document CHEMBL1135935",
  "about": "“Halogenated diazirines as photolabel mimics of the inhaled haloalkane anesthetics” (J Med Chem, 2002)",
  "key": {"[1]": {"assay": "Effective concentration for tadpole immobility after 5 min (slow recovery)", "type": "functional, frog", "conditions": "Amphibia, read-out: ED50 (the source's name)", "method_in_brief": "(§1)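 Tadpoles were exposed to compound in pond water and scored for loss of righting reflex over 5 min. They were then moved to fresh pond water and watched for recovery, intermittently for 3 h. EC50 values are estimates within 2-fold.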"}, "Albumin": {"target": "Albumin (Homo sapiens, UniProt P02768)", "sequence (P02768 whole entry)": "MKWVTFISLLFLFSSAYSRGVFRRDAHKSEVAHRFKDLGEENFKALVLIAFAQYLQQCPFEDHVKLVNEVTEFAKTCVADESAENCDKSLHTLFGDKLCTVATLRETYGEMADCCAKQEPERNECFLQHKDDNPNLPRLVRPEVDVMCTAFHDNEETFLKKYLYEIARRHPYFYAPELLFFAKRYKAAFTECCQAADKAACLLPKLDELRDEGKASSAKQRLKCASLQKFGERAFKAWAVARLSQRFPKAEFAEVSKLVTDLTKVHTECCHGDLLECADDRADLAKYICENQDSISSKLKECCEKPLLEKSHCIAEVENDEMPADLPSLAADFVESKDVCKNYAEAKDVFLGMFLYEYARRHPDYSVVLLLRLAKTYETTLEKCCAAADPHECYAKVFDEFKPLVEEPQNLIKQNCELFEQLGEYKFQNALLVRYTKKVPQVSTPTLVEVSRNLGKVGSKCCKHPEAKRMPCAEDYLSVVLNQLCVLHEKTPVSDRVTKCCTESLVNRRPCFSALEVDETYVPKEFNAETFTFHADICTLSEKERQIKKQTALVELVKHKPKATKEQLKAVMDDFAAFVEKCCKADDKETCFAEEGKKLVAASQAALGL", "assay": "Inhibitory concentration bound to tryptophan containing region of Serum albumin in fluorescence quenching", "method_in_brief": "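Increasing compound concentrations were added from stock buffer solutions to ~2 µM human serum albumin, which has a single Trp-214. The cuvette was kept air-free. Excitation was 295 nm with emission scanning at room temperature. Fluorescence maxima were corrected for inner-filter effects, and EC50 and Hill slope were derived.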"}, "[2]": {"assay": "(§2) Effective concentration to potentiate GABA responses", "type": "functional", "method_in_brief": "(§3)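 Stage V–VI Xenopus oocytes were defolliculated with collagenase and injected with 1–2 ng of each subunit cRNA in a 1:1 ratio. They were kept in ND96 with 50 µg/mL gentamicin at 18 °C for 3–5 days. Voltage-clamp recording was done under continuous ND96 superfusion (pH 7.5).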"}, "[3]": {"assay": "Dissociation constant for a single binding site", "method_in_brief": "(§4)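 Bovine serum albumin (10 mg/mL) was pre-equilibrated with ~5 mCi tritiated water in 1 M GdnCl, 0.1 M NaH2PO4 pH 8.5 for ≥18 h at room temperature. Exchange-out ran with compound present. Aliquots were taken at timed intervals over ≥6 h, precipitated in ice-cold 10% TCA, filtered, and counted by scintillation. PFR came from the last 3–5 shared hydrogens. KD was derived from PFr = 1 + ([compound]/KD)^n.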"}, "[4]": {"assay": "as §2", "type": "functional", "method_in_brief": "as §3", "remark": "listed apart in the source"}, "[5]": {"assay": "Effective concentration for rapid onset of reversible immobility (tadpole) at about 0.1 mM", "type": "functional, frog", "method_in_brief": "as §1"}, "[6]": {"assay": "Effective concentration for tadpole immobility (less potent)", "type": "functional, frog", "method_in_brief": "as §1"}, "[7]": {"assay": "Dissociation constant for a single binding site at 5 mM concentration", "method_in_brief": "as §4"}},
  "data": [
    {"smiles": "FC(Cl)C(F)(F)C1(Br)N=N1", "note": "(configuration not stated)", "values": [
      {"measurement": "EC50", "setting": "[1]", "result": 300, "unit": "µM"},
      {"measurement": "IC50", "setting": "Albumin", "result": 700, "unit": "µM"},
      {"measurement": "ED50", "setting": "[2]", "result": 80, "unit": "µM"},
      {"measurement": "Kd", "setting": "[3]", "result": 600, "unit": "µM"}
    ]},
    {"smiles": "FC(F)(F)C(Cl)Br", "note": "(configuration not stated) [HALOTHANE]", "values": [
      {"measurement": "IC50", "setting": "Albumin", "result": 2900, "unit": "µM"},
      {"measurement": "Kd", "setting": "[3]", "result": 900, "unit": "µM"}
    ]},
    {"smiles": "FC(F)(C(Cl)Br)C1N=N1", "note": "(configuration not stated)", "values": [
      {"measurement": "EC50", "setting": "[4]", "result": 50, "unit": "µM"},
      {"measurement": "IC50", "setting": "Albumin", "result": 800, "unit": "µM"},
      {"measurement": "EC50", "setting": "[5]", "result": 100, "unit": "µM"},
      {"measurement": "Kd", "setting": "[3]", "result": 200, "unit": "µM"}
    ]},
    {"smiles": "FC(Cl)C(F)(F)C1(F)N=N1", "note": "(configuration not stated)", "values": [
      {"measurement": "EC50", "setting": "[6]", "result": 2500, "unit": "µM"},
      {"measurement": "IC50", "setting": "Albumin", "result": 2200, "unit": "µM"},
      {"measurement": "Kd", "setting": "[3]", "result": 4800, "unit": "µM"}
    ]},
    {"smiles": "FC(F)(F)C1(Br)N=N1", "values": [
      {"measurement": "IC50", "setting": "Albumin", "result": 400, "unit": "µM"},
      {"measurement": "Kd", "setting": "[3]", "result": 5600, "unit": "µM"}
    ]},
    {"smiles": "[N-]=[N+]=CC(F)(F)F", "values": [
      {"measurement": "Kd", "setting": "[7]", "result": 1300, "unit": "µM"},
      {"measurement": "IC50", "setting": "Albumin", "result": 1200, "unit": "µM"}
    ]}
  ]
}
